pIC50, pKi: −log10 of the molar value.
Legend:
[1] = target: T1, Corticotropin-releasing factor receptor 1 (Homo sapiens, UniProt P34998); assay: Antagonist activity at human recombinant CRF1 receptor expressed in CHO cells by cAMP assay; type: functional, cell-based
T1 sequence (P34998 whole entry): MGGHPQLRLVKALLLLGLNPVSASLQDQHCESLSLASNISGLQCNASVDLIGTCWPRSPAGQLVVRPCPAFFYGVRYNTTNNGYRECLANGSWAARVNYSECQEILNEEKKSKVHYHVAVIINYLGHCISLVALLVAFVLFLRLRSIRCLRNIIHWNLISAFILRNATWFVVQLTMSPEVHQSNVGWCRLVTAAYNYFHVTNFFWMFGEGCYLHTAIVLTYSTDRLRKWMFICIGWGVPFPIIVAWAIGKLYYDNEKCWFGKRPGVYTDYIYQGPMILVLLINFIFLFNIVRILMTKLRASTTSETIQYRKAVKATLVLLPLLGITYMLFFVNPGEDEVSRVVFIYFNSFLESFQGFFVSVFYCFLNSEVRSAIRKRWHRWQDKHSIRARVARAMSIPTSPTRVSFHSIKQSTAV
Outline: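 CHO cells stably expressing recombinant human CRF-1 were grown in DMEM:F12 (1:1) with 10% FBS, 400 µg/ml Geneticin and 1% Glutamax at 37 °C, 5% CO2 to 70% confluence. 10,000 cells/well in PBS with 500 µM IBMX (final) were stimulated with hCRF (108 nM final) plus test compound. cAMP was read by HitHunter cAMP II kit. Compounds were tested repeatedly over a 0.5-log serial dilution series.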

[2] = Intrinsic clearance in liver microsomes; type: ADME, Microsome; settings: read-out: CLH
[3] = target: T2, Progesterone receptor (Homo sapiens, UniProt P06401); assay: Antagonist activity at progesterone receptor; type: functional
T2 sequence (P06401 whole entry): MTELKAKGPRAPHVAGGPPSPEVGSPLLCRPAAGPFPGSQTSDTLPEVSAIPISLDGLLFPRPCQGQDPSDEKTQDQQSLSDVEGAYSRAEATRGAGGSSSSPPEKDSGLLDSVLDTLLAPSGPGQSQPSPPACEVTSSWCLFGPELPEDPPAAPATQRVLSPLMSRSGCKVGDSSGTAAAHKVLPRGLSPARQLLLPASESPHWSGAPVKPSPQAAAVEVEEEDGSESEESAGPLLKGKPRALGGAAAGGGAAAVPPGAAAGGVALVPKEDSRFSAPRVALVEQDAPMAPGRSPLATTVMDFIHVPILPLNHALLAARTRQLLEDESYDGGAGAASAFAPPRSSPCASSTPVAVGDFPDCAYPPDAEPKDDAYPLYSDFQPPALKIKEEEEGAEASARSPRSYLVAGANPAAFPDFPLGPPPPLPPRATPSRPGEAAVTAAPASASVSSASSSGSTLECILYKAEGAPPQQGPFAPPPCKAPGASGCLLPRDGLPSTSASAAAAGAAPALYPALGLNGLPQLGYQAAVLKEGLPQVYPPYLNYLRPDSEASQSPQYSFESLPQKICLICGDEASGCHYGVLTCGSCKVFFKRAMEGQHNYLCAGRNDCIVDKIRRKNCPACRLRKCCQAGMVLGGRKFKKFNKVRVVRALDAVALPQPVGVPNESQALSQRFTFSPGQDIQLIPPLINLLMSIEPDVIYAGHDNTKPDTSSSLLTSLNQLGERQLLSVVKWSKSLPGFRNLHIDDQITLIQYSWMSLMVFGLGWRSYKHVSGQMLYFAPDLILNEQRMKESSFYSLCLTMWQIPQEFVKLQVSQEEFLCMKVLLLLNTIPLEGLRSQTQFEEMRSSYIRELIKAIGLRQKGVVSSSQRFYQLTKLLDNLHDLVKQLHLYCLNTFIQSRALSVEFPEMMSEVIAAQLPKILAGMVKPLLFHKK

pKi [1] | microsomal CLint [2] [µL/min/mg] | pIC50 [3] | SMILES
7.28 | – | – | CCCCN(CC)c1nc(C)nc2c1c(C)c(C=O)n2-c1c(C)cc(C)cc1C
7.49 | – | – | CCCCN(CC)c1nc(C)nc2c1c(C)c(C)n2-c1c(C)cc(C)cc1C [ANTALARMIN]
8.22 | – | – | CCCCN(CC)c1nc(C)nc2c1c(C)c(CO)n2-c1c(C)cc(C)cc1C
7.96 | – | – | CCCCN(CC)c1nc(C)nc2c1c(C)c(COC)n2-c1c(C)cc(C)cc1C
– | 81 | 8.00 | CC#C[C@]1(O)CC[C@H]2[C@@H]3CCC4=CC(=O)CCC4=C3[C@@H](c3ccc(N(C)C=O)cc3)C[C@@]21C
– | 76 | 6.11 | CC#C[C@]1(O)CC[C@H]2[C@@H]3CCC4=CC(=O)CCC4=C3[C@@](Cl)(c3cc(Cl)c(N(C)C)c(Cl)c3)C[C@@]21C
– | – | 6.37 | CC#C[C@]1(O)CC[C@H]2[C@@H]3CCC(=O)C(CCC(=O)O)=C3[C@@H](c3ccc(N(C)C=O)cc3)C[C@@]21C
– | – | 6.51 | CC#C[C@]1(O)CC[C@H]2[C@@H]3CCC4=CC(=O)CCC4=C3C(c3ccc(N(C)C)cc3)=C[C@@]21C
– | 92.5 | – | CC#C[C@]1(O)CC[C@H]2[C@@H]3CCC4=CC(=O)CCC4=C3[C@@H](c3ccc(N(C)C)cc3)C[C@@]21C [MIFEPRISTONE]
